High-throughput results from PubChem BioAssay.
VLA-4 inh: inhibition in human VLA-4 binding assay, primary screen, VLA-4 allosteric modulator project, MLPCN library, flow cytometry, VLA-4 expressing cells; Integrin alpha-4 (Homo sapiens), P13612; ligand binding flow cytometry; inhibition, % (about 7 µM as worked out from the volumes in the protocol); hit rate 0.2% among 330,000; in the data active = inhibition above about 50%
TAAR1 antag: human TAAR1 antagonists, primary screen, Fluo-8 calcium fluorescence, CHO RD-HGA16 cells. Trace amine-associated receptor 1 (Homo sapiens), Q96RJ0. AID 624466, 2012. inhibition, % at 3 µM. hit rate 1.5% among 360,000. antagonist;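 active = inhibition above a per-plate cutoff, the mean inhibition of test compounds on that plate plus 3 SD, cut at about 49% in these data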;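 also: 0% = DMSO plus EC80 beta-PEA response and 100% = DMSO alone without agonist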
Target sequence (Q96RJ0 whole entry, looked up): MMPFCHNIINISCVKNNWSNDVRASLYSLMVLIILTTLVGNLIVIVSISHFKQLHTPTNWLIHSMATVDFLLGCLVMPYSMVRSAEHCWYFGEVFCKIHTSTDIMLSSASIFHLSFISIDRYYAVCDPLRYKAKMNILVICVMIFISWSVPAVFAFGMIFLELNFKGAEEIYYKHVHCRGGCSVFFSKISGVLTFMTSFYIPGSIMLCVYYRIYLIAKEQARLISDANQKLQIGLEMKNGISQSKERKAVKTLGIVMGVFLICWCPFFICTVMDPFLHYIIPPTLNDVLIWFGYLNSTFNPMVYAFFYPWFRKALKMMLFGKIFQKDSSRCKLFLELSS
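Assay system: RD-HGA16 CHO cells with stable hTAAR1 and Gα16 / Reagent: EC80 β-phenethylamine stimulus / Doses: 3 µM, single point / Timing: dye loading 75 min at 37 °C, then 30 min room temperature / Measured by: Fluo-8 intracellular calcium dye fluorescence, real-time kinetic reads / Controls: vehicle wells and EC80 agonist wells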
Platelet DG rel: inhibitors of platelet dense granule secretion, primary screen, cell-based, MLPCN, human platelets; human platelet-rich plasma, SFLLRN dense granule ATP release, luminescence; inhibition, %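 (compounds screened at 7.5 µM in platelet-rich plasma)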; hit rate 0.22% among 300,000; AID 1663, 2009;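 active = mean replicate score, as percent of positive control, at or above 50; inconclusive = mean below 50 but at least one replicate at or above 50; inactive = mean and every replicate below 50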
Rce1 inh: yeast Rce1p protease inhibitors, primary screen, biochemical, fluorescence, cell-free homogeneous; yeast membranes, quenched prenylated peptide cleavage fluorescence; CAAX prenyl protease 2 (Saccharomyces cerevisiae (strain ATCC 204508 / S288c)), Q03530; hit rate 0.27% among 290,000; calls only; AID 2563, 2010;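 active = fall in fluorescence gain of 50% or more versus controls, with final raw signal at or below 3038400; inconclusive = same 50% fall but final raw signal above 3038400; inactive = fall in fluorescence gain under 50%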;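 also: plate controls were neutral control wells for no effect and wells lacking membranes for full effect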
Target sequence (Q03530 whole entry, looked up): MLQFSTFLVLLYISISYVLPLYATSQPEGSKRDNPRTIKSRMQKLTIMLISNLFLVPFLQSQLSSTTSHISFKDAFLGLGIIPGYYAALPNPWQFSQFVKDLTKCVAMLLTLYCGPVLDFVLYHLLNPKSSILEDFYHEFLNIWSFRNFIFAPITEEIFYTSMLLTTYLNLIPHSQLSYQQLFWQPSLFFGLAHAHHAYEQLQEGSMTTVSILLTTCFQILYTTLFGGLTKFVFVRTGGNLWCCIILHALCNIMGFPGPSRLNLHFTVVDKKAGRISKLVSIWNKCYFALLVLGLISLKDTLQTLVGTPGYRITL
TAAR1 agonist: human TAAR1 agonists, primary screen, Fluo-8 calcium fluorescence, CHO RD-HGA16 cells | activation, % at 3 µM | vehicle wells 0%, saturating PEA agonist 100% | hit rate 0.99% among 360,000;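 active = activation above the mean activation of all test compounds in the run plus 3 SD, cut at about 38% in these data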
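System: CHO-derived RD-HGA16 cells with stable Gα16 and human TAAR1. Times: 17-24 h plating, Fluo-8 75 min 37 °C, 30 min RT. Measured by: calcium-sensitive Fluo-8 signal, excitation 470-495, emission 515-575 nm. Read-out basis: % activation relative to PEA EC100 response. Control set: DMSO and PEA EC100. Repeats: no replicates (n 1).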
* = called active by the depositor; i = inactive; ? = inconclusive; / = no result given; + = active, no number. This is a sample that favours compounds with a hit; in the whole collection about 2.6% have one here.

SMILES | VLA-4 inh | TAAR1 antag | Platelet DG rel | Rce1 inh | TAAR1 agonist
O=C1N[C@@H](Cc2ccccc2)COC(=O)[C@@H](Cc2ccc(F)cc2)C/C=C\C[C@@H]1CC(=O)N(CCO)Cc1ccccc1 | 2.6 | 54.4* | / | / | 27.6
COc1ccccc1-c1noc(-c2ccccc2C(=O)Nc2ccccc2)n1 | 2.0 | 47.0 | 2.4 | i | 22.1
O=C(/C=C/c1ccc(O)c(O)c1)OC1C(O)CC(OC(=O)/C=C/c2ccc(O)c(O)c2)(C(=O)O)CC1O (centres undefined) | 17.2 | -6.0 | -5.0 | i | 6.2
CCOC(=O)C1CCCN(C(=O)c2cc3nc(-c4cccc(OC)c4)cc(C(F)(F)F)n3n2)C1 (centres undefined) | 13.9 | 62.9* | -5.0 | i | 6.0
CCCN1C(=O)c2n[nH]c(C)c2C1c1ccc2c(c1)OCO2 (centres undefined) | / | -15.2 | / | / | -1.0
O=[N+]([O-])c1ccc(-c2nc(Nc3cccc(O)c3)c3ccccc3n2)cc1 | 3.0 | 55.4* | 4.2 | i | 5.9
O=C(Nc1oc2ccccc2c(=O)c1-c1ccccc1)c1ccco1 | / | -31.8 | / | / | 5.2
COc1ccc(C2=NCC(CSc3nnc(-c4ccc5c(c4)OCO5)o3)S2)cc1 (centres undefined) | -0.8 | 50.3* | -4.0 | i | 8.0
O=c1c2ccccc2sn1-c1cc(S(=O)(=O)N2CCOCC2)ccc1N1CCOCC1 | 11.5 | 36.4 | -4.7 | i | 87.0*
O=C(NCCc1cccnc1)c1cc(COc2ccc(F)cc2Cl)on1 | 6.6 | -6.5 | -15.7 | + | 1.9
C=Cc1ccc(Cn2c(C)c(C(=O)NCc3ccc(Cl)c(Cl)c3)sc2=O)cc1 | / | -3.5 | / | / | -0.8
Cc1ccc2nc(-c3ccccn3)c(N)n2c1 | / | -7.8 | / | / | 0.4
CC(C)c1cccc(-c2ccc3c(c2)S(=O)(=O)c2cccc(C(=O)O)c2C3=O)c1 | 13.0 | -13.3 | / | / | 0.9
O=C(c1cc(Cl)nc2ccccc12)N1CCN(S(=O)(=O)c2cccc(F)c2)CC1 | 6.0 | 3.0 | 5.3 | i | 2.6
CN(C)C(=O)C[n+]1ccc(C(N)=O)cc1 | -6.8 | -32.6 | 6.5 | i | 1.1
COc1ccc(NC(=O)COC(=O)CCNC(=O)c2ccco2)cc1Cl | 3.5 | 12.4 | / | / | 43.4*
COc1cccc2cc(C(C)N(CCCN3CCOCC3)C(=S)Nc3cccc(C)c3C)oc12 (centres undefined) | -7.8 | -47.9 | -4.9 | i | 39.2*
O=C(CSc1ccccn1)Nc1nonc1[N+](=O)[O-] | -10.2 | -12.7 | -0.1 | i | 4.1
CCOc1cccc(-c2c(C(=O)N/N=C/c3ccncc3)nnn2-c2nonc2N)c1 | 2.5 | 0.9 | -3.9 | i | 15.6
O=C1/C(=C/c2ccc([N+](=O)[O-])cc2)CCc2ccccc21 | 8.1 | / | 49.6* | i | /
Cc1ccc(-n2c(C)cc(C(=O)COc3c(CO)cc(F)cc3CO)c2C)cc1C | -3.3 | 56.2* | -1.8 | i | 9.2
COc1cccc(-c2ccc(-c3noc(-c4ccccc4F)n3)c(OC)n2)c1 | 7.7 | -1.4 | 1.6 | + | 8.6
COc1ccc(-n2nc(C(=O)NCC(=O)N3CCN(c4ccccn4)CC3)c3ccccc3c2=O)cc1OC | -10.3 | 56.9* | 1.8 | i | 11.6
CCOc1ccc(S(=O)(=O)Nc2ccc(C(=O)NCC(c3ccco3)N3CCCCC3)cc2)cc1 (centres undefined) | 5.4 | -7.1 | 0.2 | i | 13.7
Cc1ccc(C(=O)c2c3ccccc3[n+]([O-])n2CCO)cc1 | -1.2 | 10.1 | -3.4 | + | 7.6
SMILES | VLA-4 inh | TAAR1 antag | Platelet DG rel | Rce1 inh | TAAR1 agonist
O=C(COc1ccc2ccccc2c1)Nc1ccc2c3c(cccc13)CC2 | -7.1 | 23.5 | 0.6 | i | 5.3
CC(=O)Nc1cccc(C(=O)OCC(=O)Nc2c(C)nn(-c3ccccc3)c2C)c1 | 4.7 | 2.5 | 3.2 | i | 8.3
COc1ccccc1CC(=O)O/N=C(\N)Cc1cccc2ccccc12 | -29.4 | 40.6 | 0.4 | i | 75.2*
O=C(NC1CC1)c1cccc2c1C(=O)c1ccc(N3CCC(Cc4ccccc4)CC3)cc1S2(=O)=O | -339.9 | 78.1* | / | / | 46.2*
Cc1cc(N/N=C/c2ccc(Cl)cc2)nc(NCc2ccccc2)n1 | -10.6 | 33.6 | -2.9 | i | 40.2*
O=C(Nc1ccc([N+](=O)[O-])cc1)C(=O)Nc1cccc(C(=O)O)c1 | 10.5 | -22.6 | 83.0* | i | 0.7
CC1CCc2c(sc(NC(=O)COC(=O)c3ccccc3NCc3ccco3)c2C#N)C1 (centres undefined) | -9.8 | 6.0 | 9.4 | + | 11.1
O=C(O)Cc1cn(-c2ccccc2)nc1-c1ccccc1 | -11.5 | -9.5 | 8.5 | i | 0.1
CC(=O)OCC(=O)[C@@]12OC3(CCCC3)O[C@@H]1C[C@H]1[C@@H]3CCC4=CC(=O)C=C[C@]4(C)[C@@]3(F)[C@@H](O)C[C@@]12C | 20.6 | -54.6 | -10.0 | + | 1.2
CC12CCC(C/C1=N/OC(=O)c1cccc([N+](=O)[O-])c1)C2(C)C (centres undefined) | -2.5 | -9.3 | 5.5 | i | 39.7*
COc1ccc(/C=N/Nc2nccnc2Cl)c(OC)c1 | -1.0 | 1.9 | 54.4* | i | -2.5
O=C(CCC(=O)Nc1ccc(Br)cc1)N/N=C/c1ccccc1O | -4.9 | 47.2 | -3.4 | i | 38.5*
COc1ccnc(Oc2ccccc2)c1C(=O)N/C=N/OCc1ccc(F)cc1Cl | 5.8 | 60.6* | 0.1 | i | 24.1
O=C1CCCN1CC(O)CS(=O)(=O)c1ccccc1 (centres undefined) | -4.6 | 14.0 | 3.1 | + | 0.3
O=C(CNC(=O)c1ccccc1F)N/N=C/c1ccc2c(c1)OCO2 | 0.7 | -12.4 | -15.4 | i | 0.9
Clc1ccc(Cc2ccc(SCc3ccccc3)nn2)c(Cl)c1 | 3.8 | 50.0* | -1.7 | i | 15.2
CC(C)c1cc(C(C)C)c(S(=O)(=O)N2c3ccccc3[C@@]3(Br)C[C@H]4C(=O)N[C@@H](Cc5ccccc5)C(=O)N4[C@@H]23)c(C(C)C)c1 | -1.2 | / | -8.7 | i | /
CSc1ccccc1C(=O)Nc1ncc(C)s1 | -6.3 | 15.6 | 55.4* | i | 7.4
COc1ccc(C2=NS(=O)(=O)N(C)C(C(=O)Nc3ccc(C(C)=O)cc3)=C2)cc1OC | 3.8 | 53.1* | 5.3 | i | 11.9
COc1ccccc1-c1cnc2c(c1)C(=O)N([C@@H](C)CO)C[C@@H](C)[C@H](CN(C)C(=O)c1cccnc1)O2 | / | -7.8 | / | / | 5.6
COc1cc(-c2coc3c(C(=O)NCc4ccc(OC)c(OC)c4)cccc23)ccc1O | / | 65.7* | / | / | 12.0
COc1cccc(C(=O)/C=C/Nc2ccc(S(=O)(=O)Nc3cccc(C(C)=O)c3)cc2)c1 | 3.5 | 55.7* | 4.6 | i | 11.5
COc1ccc(CN=Cc2[nH]c3ccc(Br)c(Cl)c3c2O)cc1 | -200.4 | 106.5* | -8.1 | i | -2.6
CC1(C(=O)NS(=O)(=O)c2cccc(Cl)c2)CCN1C(=O)c1ccccc1CCc1ccccc1 (centres undefined) | / | -2.8 | / | / | 1.1
Cc1cc(/C=C2/NC(=S)NC2=O)c(C)n1-c1cccnc1 | -172.7 | 3.6 | 5.8 | i | 5.6
